Measured values from ChEMBL document CHEMBL1131572, “A potent, orally bioavailable benzazepinone growth hormone secretagogue” (1998).

Organism: Rattus norvegicus
Assay: In vitro growth hormone (GH) releasing activity in rat primary pituitary cells.
Assay type: functional
Conditions: Pituitary gland cell, read-out: ED50 (the source's name)
In short: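 Rat anterior pituitaries dispersed with 0.2% collagenase and 0.2% hyaluronidase, then cultured 3–4 days at 37 °C, 5% CO₂, in DMEM with 10% horse serum and 2.5% FBS. Cells washed in medium with 25 mM HEPES pH 7.4, then exposed in quadruplicate to serially diluted agents (final 1% DMSO) for 15 min at 37 °C. Medium GH measured by double-antibody RIA; ED₅₀ = dose giving 50% maximal GH release.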

Compound	EC50
CC(C)(N)C(=O)N[C@@H]1CCc2ccccc2N(Cc2ccc(-c3ccccc3-c3nn[nH]n3)cc2)C1=O	30 nM
CN(C)C(=O)NCc1ccccc1-c1ccc(CN2C(=O)[C@H](NC(=O)C(C)(C)N)CCc3ccccc32)cc1	60 nM
CNC(=O)NCc1ccccc1-c1ccc(CN2C(=O)[C@H](NC(=O)CC(C)(C)N)CCc3ccccc32)cc1	6 nM
CC(C)(N)C(=O)N[C@@H]1CCc2ccccc2N(Cc2ccc(-c3ccccc3CNC(=O)NCCO)cc2)C1=O	2 nM
CCNC(=O)NCc1ccccc1-c1ccc(CN2C(=O)[C@H](NC(=O)C(C)(C)N)CCc3ccccc32)cc1	6 nM
CCCNC(=O)NCc1ccccc1-c1ccc(CN2C(=O)[C@H](NC(=O)C(C)(C)N)CCc3ccccc32)cc1	144 nM
CC(C)NC(=O)NCc1ccccc1-c1ccc(CN2C(=O)[C@H](NC(=O)C(C)(C)N)CCc3ccccc32)cc1	270 nM
CC(C)(N)C(=O)N[C@@H]1CCc2ccccc2N(Cc2ccc(-c3ccccc3CNC(=O)NC3CC3)cc2)C1=O	45 nM
CC(C)(N)CC(=O)N[C@@H]1CCc2ccccc2N(Cc2ccc(-c3ccccc3-c3nn[nH]n3)cc2)C1=O	60 nM
CNC(=O)NCCc1ccccc1-c1ccc(CN2C(=O)[C@H](NC(=O)C(C)(C)N)CCc3ccccc32)cc1	40 nM
CC(C)(N)C(=O)N[C@@H]1CCc2ccccc2N(Cc2ccc(-c3ccccc3CNC(=O)NCc3ccccc3)cc2)C1=O	390 nM
CC(C)(N)C(=O)N[C@@H]1CCc2ccccc2N(Cc2ccc(-c3ccccc3CNC(N)=O)cc2)C1=O	21 nM
CNC(=O)Nc1ccccc1-c1ccc(CN2C(=O)[C@H](NC(=O)CC(C)(C)N)CCc3ccccc32)cc1	50 nM
CC(C)(N)CC(=O)N[C@@H]1CCc2ccccc2N(Cc2ccc(-c3ccccc3C(N)=O)cc2)C1=O	80 nM
CC(C)(N)CC(=O)N[C@@H]1CCc2ccccc2N(Cc2ccc(-c3ccccc3CN)cc2)C1=O	> 1000 nM
CNC(=O)NCc1ccccc1-c1ccc(CN2C(=O)[C@H](NC(=O)C(C)(C)N)CCc3ccccc32)cc1	1 nM
CC(=O)NCc1ccccc1-c1ccc(CN2C(=O)[C@H](NC(=O)CC(C)(C)N)CCc3ccccc32)cc1	200 nM
